Assay [1] relates to Mus musculus. Description: CNS activity in mouse assessed as alteration of exploratory behaviour at 20 mg/kg, po. The format is functional, organism-based. Also noted: dose 20 mg/kg. The gist of the method:
(§1)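 Mice in groups of five, dosed orally, placed in doughnut-shaped activity cages (six infrared photocells) 90 min post-dose. Beam breaks counted cumulatively at 30, 60, 90 and 120 min in cage ([…]) plus 120-min total. Counts compared with vehicle-injected controls. Compounds dissolved in acetone.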

Assay [2] concerns Rattus norvegicus. Kind of assay: CNS activity in septal-lesioned rat assessed as decrease in hyperreactivity behaviour at 10 mg/kg, po. It is filed as functional, organism-based. Also noted: dose 10 mg/kg. The essentials:
(§2)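 Septal-lesioned rats rated hyperreactive at score ≥11 used as their own controls; oral dosing. Reactivity rated at 30, 60, 120, 240, 300 min post-dose. P value = postdrug rating sum / predrug sum per period. E value = mean of ten 30-min periods over 300 min, interpolated, / predrug sum. Student's t test, p<0.01.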

In assay [3] the test system is Rattus norvegicus. Description: CNS activity in po dosed rat assessed as protection against muricide. It is filed as functional. To be noted: for minimal effective dose: Rattus norvegicus, po, read-out: MED. The gist of the method: (§3)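 Rats with innate mouse-killing behaviour, control kill time under 5 s; three rats per dose, oral dosing, vehicle controls at equal injection volume. Muricide scored 15–360 min post-dose (0 = 0–59 s, 1 = 60–120 s, 2 = >120 s). Scores converted to percent protection versus vehicle; Student's t test for significance.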

In assay [4] the test system is Mus musculus. Description: CNS activity in po dosed mouse assessed as alteration of exploratory behaviour. The format is functional. As to conditions: for minimal effective dose: Mus musculus, po, read-out: MED. The gist of the method:
as §1

For assay [5], the system named is Rattus norvegicus. Kind of assay: CNS activity in po dosed septal-lesioned rat assessed as decrease in hyperreactivity behaviour. The format is functional. As to conditions: for minimal effective dose: Rattus norvegicus, po, read-out: MED. The essentials: as §2
For assay [6], the system named is Rattus norvegicus. Description: CNS activity in rat assessed as protection against muricide at 10 mg/kg, po. The format is functional, organism-based. Also on record: dose 10 mg/kg. The essentials: as §3

The source made the active and inactive calls. No cut-off for these calls is given here.

For the compound `CCCCCc1cc(O)c2c(c1)OC(C)(C)C1=C2CC(C)CC1` (racemic), the outcome with Mus musculus [1] and in the assay with Rattus norvegicus [2] was inactive. In addition, the minimal effective dose in the assay with Rattus norvegicus [3] amounted to 10 mg/kg.
As for `CCCCCC(C)C(C)c1cc(O)c2c(c1)OC(C)(C)C1=C2CC(C)CC1` (racemic), the minimal effective dose came out at 0.62 mg/kg in the assay on Mus musculus [4], 5 mg/kg with Rattus norvegicus [5] and 2.5 mg/kg with Rattus norvegicus [3].
Regarding `CCCCCCC(C)(C)c1cc(O)c2c(c1)OC(C)(C)C1=C2CC(C)CC1` (racemic), the figures for the minimal effective dose in the assay with Mus musculus [4] and in the assay with Rattus norvegicus [5] were 0.62 mg/kg and 1.25 mg/kg, respectively. Moreover, in the assay on Rattus norvegicus [3], the MED worked out at 0.62 mg/kg.
`CCCCCC(C)C(C)c1cc(N)c2c(c1)OC(C)(C)C1=C2CC(C)CC1` (racemic): the minimal effective dose with Mus musculus [4] stood at 2.5 mg/kg; in the assay with Rattus norvegicus [5] it was 10 mg/kg; with Rattus norvegicus [3], 5 mg/kg.
Consider `CCCCCCC(C)(C)c1cc(N)c2c(c1)OC(C)(C)C1=C2CC(C)CC1` (racemic) [listing 1 of 2 here], for which the minimal effective dose in the assay on Mus musculus [4] was found to be 5 mg/kg; in the assay on Rattus norvegicus [3], 10 mg/kg.
As for `CCCCCC(C)C(C)c1cc(NC(C)=O)c2c(c1)OC(C)(C)C1=C2CC(C)CC1` (racemic), the result in the assay with Mus musculus [1] and with Rattus norvegicus [2] was inactive. Also, the minimal effective dose in the assay on Rattus norvegicus [3] was found to be 10 mg/kg.
As for `CCCCCC(C)C(C)c1cc(NC)c2c(c1)OC(C)(C)C1=C2CC(C)CC1` (racemic), the minimal effective dose in the assay with Mus musculus [4] came out at 20 mg/kg. The result in the assay on Rattus norvegicus [2] and in the assay on Rattus norvegicus [6] was inactive.
As to `CCCCCC(C)C(C)c1cc2c(c(N(C)C)c1)C1=C(CCC(C)C1)C(C)(C)O2` (racemic), the minimal effective dose with Mus musculus [4] is 20 mg/kg. Further, the result in the assay on Rattus norvegicus [2] and in the assay on Rattus norvegicus [6] was inactive.
`CCCCCCC(C)(C)c1cc(NS(C)(=O)=O)c2c(c1)OC(C)(C)C1=C2CC(C)CC1` (racemic): in the assay on Mus musculus [4], the minimal effective dose turned out to be 20 mg/kg. Also, the result with Rattus norvegicus [2] and in the assay with Rattus norvegicus [6] was inactive.
For the compound `CCCCCC(C)C(C)c1cc(S)c2c(c1)OC(C)(C)C1=C2CC(C)CC1` (racemic), the result in the assay with Mus musculus [1], with Rattus norvegicus [2] and in the assay with Rattus norvegicus [6] was inactive.
In the case of `CCCCCCC(C)(C)c1cc(N)c2c(c1)OC(C)(C)C1=C2CC(C)CC1` (racemic) [listing 2 of 2 here], the outcome with Rattus norvegicus [2] was inactive.
Regarding `CCCCCc1cc(N)c2c(c1)OC(C)(C)C1=C2CC(C)CC1` (racemic), the result in the assay on Mus musculus [1], in the assay with Rattus norvegicus [2] and in the assay with Rattus norvegicus [6] was inactive.
On to `CCCCCc1cc(NC(C)=O)c2c(c1)OC(C)(C)C1=C2CC(C)CC1` (racemic), for which the outcome in the assay on Mus musculus [1], with Rattus norvegicus [2] and in the assay on Rattus norvegicus [6] was inactive.
As to `CCCCCc1cc(S)c2c(c1)OC(C)(C)C1=C2CC(C)CC1` (racemic), the outcome in the assay with Mus musculus [1], in the assay on Rattus norvegicus [2] and in the assay on Rattus norvegicus [6] was inactive.
With `CCCCCc1cc2c(c(N(C)C)c1)C1=C(CCC(C)C1)C(C)(C)O2` (racemic), the result in the assay with Mus musculus [1], in the assay on Rattus norvegicus [2] and with Rattus norvegicus [6] was inactive.
Consider `CCCCCCC(C)(C)c1cc(O)c2c(c1)OC(C)(C)C1=C2CC(C)CC1` (stereo in doubt; d-4c), for which the figures for the MED with Mus musculus [4], with Rattus norvegicus [5] and in the assay with Rattus norvegicus [3] were 0.31 mg/kg, 2.5 mg/kg and 5 mg/kg, respectively.
As to `CCCCCCC(C)(C)c1cc(N)c2c(c1)OC(C)(C)C1=C2CC(C)CC1` (stereo in doubt; d-10c) [listing 1 of 2 here], the MED in the assay with Mus musculus [4] turned out to be 10 mg/kg.
Take `CCCCCCC(C)(C)c1cc(N)c2c(c1)OC(C)(C)C1=C2CC(C)CC1` (stereo in doubt; d-10c) [listing 2 of 2 here]: the result in the assay with Rattus norvegicus [2] and with Rattus norvegicus [6] was inactive.
Take `CCCCCCC(C)(C)c1cc(O)c2c(c1)OC(C)(C)C1=C2CC(C)CC1` (stereo in doubt; l-4c): the MED with Rattus norvegicus [3] is 1.25 mg/kg.
Turning to `CCCCCCC(C)(C)c1cc(N)c2c(c1)OC(C)(C)C1=C2CC(C)CC1` (stereo in doubt; l-10c) [listing 1 of 2 here], the MED in the assay on Mus musculus [4] stood at 5 mg/kg; in the assay with Rattus norvegicus [3] it was 10 mg/kg.
With `CCCCCCC(C)(C)c1cc(N)c2c(c1)OC(C)(C)C1=C2CC(C)CC1` (stereo in doubt; l-10c) [listing 2 of 2 here], the result with Rattus norvegicus [2] was inactive.

The record behind these values is ChEMBL document CHEMBL3244312, “Cannabinoids. 1. 1-Amino- and 1-mercapto-7,8,9,10-tetrahydro-6H-dibenzo [b,d]pyrans” (1977).
